Results collected from several papers.
Protocols differ between the studies behind these lines.
Target: Serine/threonine-protein kinase Nek11 (NEK11, Homo sapiens, UniProt Q8NG66)
One construct used (Q8NG66 1-645): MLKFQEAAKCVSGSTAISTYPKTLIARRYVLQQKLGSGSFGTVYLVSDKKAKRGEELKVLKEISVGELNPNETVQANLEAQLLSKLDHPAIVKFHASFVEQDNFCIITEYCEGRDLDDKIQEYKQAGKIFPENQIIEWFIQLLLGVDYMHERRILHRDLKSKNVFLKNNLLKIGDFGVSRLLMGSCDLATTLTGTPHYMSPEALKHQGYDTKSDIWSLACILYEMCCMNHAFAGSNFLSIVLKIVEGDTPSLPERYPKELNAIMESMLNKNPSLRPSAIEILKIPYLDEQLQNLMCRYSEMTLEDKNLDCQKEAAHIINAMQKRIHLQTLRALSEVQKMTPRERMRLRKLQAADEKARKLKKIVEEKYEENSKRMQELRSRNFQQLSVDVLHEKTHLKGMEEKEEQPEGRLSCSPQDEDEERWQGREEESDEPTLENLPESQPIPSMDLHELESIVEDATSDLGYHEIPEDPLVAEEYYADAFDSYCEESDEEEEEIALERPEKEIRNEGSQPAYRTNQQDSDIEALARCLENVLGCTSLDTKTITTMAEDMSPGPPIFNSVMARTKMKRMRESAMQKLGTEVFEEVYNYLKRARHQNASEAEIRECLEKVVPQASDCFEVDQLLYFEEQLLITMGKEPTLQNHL

For C[C@H](c1cccc(C#N)c1)n1cc(Cl)cc(C(N)=O)c1=N, the remaining binding was 100% (cell-free assay, competition with immobilised ligand; 1 µM).
C[C@@H]1CCN(C(=O)CC#N)C[C@@H]1N(C)c1ncnc2[nH]ccc12 gave a remaining signal of 91.7% (cell-free assay, inhibitor; 0.5 µM).
For C[C@H](c1ccc(F)cc1)N(Cc1cccc(C(=O)O)c1)C(=O)c1cnc2ccccc2c1, the remaining binding was 82% (cell-free assay, competition with immobilised ligand; 1 µM).
CN1CC(Oc2cnc(C#N)cc2-c2ccn3nc(NC(=O)C4CC4)cc3c2)C1 gave an inhibition of 11% (enzyme activity, inhibitor; 1 µM).
Cc1ccc(NC(=O)c2ccc(C)c(C(F)(F)F)c2)cc1C#Cc1nn(C2CCC(O)CC2)c2ncnc(N)c12 (centres unmarked) gave a remaining signal of 50% (cell-free assay; 10 µM).
With CCC(=O)N[C@H]1CC[C@@H](C(=O)N(C)c2ccc(-c3nc4ccccc4o3)cc2)C1 the remaining binding was 86% (cell-free assay, competition with immobilised ligand; 1 µM).
Cc1ccc(Nc2nccc(N(C)c3ccc4c(C)n(C)nc4c3)n2)cc1S(N)(=O)=O gave an inhibition of 23% (enzyme activity, inhibitor; 10 µM).
The remaining signal of C#Cc1cccc(Nc2ncnc3cc(OCCOC)c(OCCOC)cc23)c1 is reported as 114% (cell-free assay; 0.5 µM).
For Cc1ccc(C(=O)Nc2ccc(CN3CCN(C)CC3)c(C(F)(F)F)c2)cc1C#Cc1cnc2cccnn12, the remaining activity was 83% (enzyme activity, inhibitor; 23.5 nM).
The remaining binding of O=C(O)[C@H]1[C@H](Cn2nnc3ccccc3c2=O)CC[C@@H]1C(=O)c1ccc(OCCC2CCOCC2)cc1 is reported as 100% (cell-free assay, competition with immobilised ligand; 1 µM).
The remaining signal of N#CCCc1ccc2c(c1)-c1[nH]c3ccc([N+](=O)[O-])cc3c1CC(=O)N2 is reported as 101% (cell-free assay; 0.5 µM).
For CNC(=O)c1cc(Oc2ccc(NC(=O)Nc3ccc(Cl)c(C(F)(F)F)c3)cc2)ccn1, the inhibition was 5% (enzyme activity, inhibitor; 0.3 µM).
CC1=C(C#N)C(c2ccc3c(c2)c(NC(=O)c2ccccc2C)nn3C)C(C#N)=C(C)N1 gave a remaining binding of 96% (cell-free assay, competition with immobilised ligand; 1 µM).
The remaining activity of CC(C)(C)c1nc(-c2cccc(NS(=O)(=O)c3c(F)cccc3F)c2F)c(-c2ccnc(N)n2)s1 is reported as 1% (enzyme activity, inhibitor, radiometric; 1 µM).
The inhibition of CCN(CC)CCNC(=O)c1c(C)[nH]c(/C=C2\C(=O)Nc3ccc(F)cc32)c1C is reported as 16% (enzyme activity, inhibitor; 0.3 µM).
Oc1cccc(-c2nc(N3CCOCC3)c3oc4ncccc4c3n2)c1 gave a remaining signal of 109% (cell-free assay; 0.5 µM).
With O=C(Nc1cnn(-c2csc(C(=O)NC3COC3)c2)c1)Nc1ccccc1Cl the remaining activity was 145% (enzyme activity, inhibitor; 5 µM).
With NS(=O)(=O)c1cc(NC(=O)C2(c3ccccc3Cl)CC2)ccc1Oc1cccc(Cl)c1 the remaining binding was 100% (cell-free assay, competition with immobilised ligand; 1 µM).
Nc1ncnc2occ(-c3ccc(NC(=O)Nc4cc(C(F)(F)F)ccc4F)cc3)c12 gave a remaining signal of 9.3% (cell-free assay, inhibitor; 20 µM).
With Cc1cnc(NC2CCOCC2)nc1-n1cnc(C(=O)NC(CN)c2cc(F)cc(Cl)c2)c1 (centres unmarked) the remaining activity was 81% (enzyme activity, inhibitor, radiometric; 1 µM).
